According to ChEMBL document CHEMBL1139420, “Antibacterial profile against drug-resistant Staphylococcus epidermidis clinical strain and structure-activity relationship studies of 1H-pyrazolo[3,4-b]pyridine and thieno[2,3-b]pyridine derivatives” (Bioorg Med Chem, 2008):
≈ marks a conversion by molar mass, not a printed value. Calls of active or inactive are those of the source. No cut-off for these calls is given here.

Assays:
Pseudomonas aeruginosa = assay: Antibacterial activity against drug-resistant Pseudomonas aeruginosa clinical isolate assessed as inhibition zone diameter after 24 hrs by antibacterial susceptibility test; type: functional, organism-based
Enterobacter cloacae = assay: Antibacterial activity against drug-resistant Enterobacter cloacae clinical isolate assessed as inhibition zone diameter after 24 hrs by antibacterial susceptibility test; type: functional, organism-based
Escherichia coli = assay: Antibacterial activity against drug-resistant Escherichia coli clinical isolate assessed as inhibition zone diameter after 24 hrs by antibacterial susceptibility test; type: functional, organism-based
Enterococcus faecalis = assay: Antibacterial activity against drug-resistant Enterococcus faecalis clinical isolate assessed as inhibition zone diameter after 24 hrs by antibacterial susceptibility test; type: functional, organism-based
[1] = Cytotoxicity against human PBMC assessed as cell viability at 700 uM after 3 to 5 days by XTT method; type: cell-based; conditions: PBMC (peripheral blood mononuclear cells), read-out: Activity
How it was run: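 Human PBMCs from healthy donors isolated by density gradient from buffy coats, kept in RPMI 1640 with 10% heat-inactivated FBS, penicillin, streptomycin, 2 mM glutamine, 10 mM Hepes; stimulated 2–3 days with 5 µg/mL PHA, then kept with 5 U/mL IL-2. Compound at 700 µM, 5% CO2, 37 °C; XTT added, OD 450 nm after 2 h; duplicate, at least three times.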

[2] = tested on: Staphylococcus epidermidis; assay: Antibacterial activity against drug-resistant Staphylococcus epidermidis clinical isolate at 10 times MIC; type: functional, organism-based
How it was run: (§1)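 Growth-curve assay on fluoro-substituted derivatives (ortho-, meta-, para-F). Logarithmic-phase cultures incubated with compound at 1× and 10× MIC and at 5 mg/mL. Optical density at 560 nm monitored over 6 h and expressed as growth (%) relative to untreated control.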

Serratia marcescens = assay: Antibacterial activity against drug-resistant Serratia marcescens clinical isolate assessed as inhibition zone diameter after 24 hrs by antibacterial susceptibility test; type: functional, organism-based
[3] = tested on: Acinetobacter calcoaceticus; assay: Antibacterial activity against drug-resistant Acinetobacter calcoaceticus clinical isolate assessed as inhibition zone diameter after 24 hrs by antibacterial susceptibility test; type: functional, organism-based
[4] = tested on: Staphylococcus epidermidis; assay: Antibacterial activity against drug-resistant Staphylococcus epidermidis clinical isolate at 16 ug/ml; type: functional, organism-based
[5] = tested on: Staphylococcus epidermidis; assay: Antibacterial activity against drug-resistant Staphylococcus epidermidis clinical isolate assessed as inhibition zone diameter after 24 hrs by antibacterial susceptibility test; type: functional
Klebsiella pneumoniae = assay: Antibacterial activity against drug-resistant Klebsiella pneumoniae clinical isolate assessed as inhibition zone diameter after 24 hrs by antibacterial susceptibility test; type: functional, organism-based
[6] = tested on: Staphylococcus epidermidis; assay: Antibacterial activity against drug-resistant Staphylococcus epidermidis clinical isolate after 24 hrs by macro-dilution broth method; type: functional
Proteus mirabilis = assay: Antibacterial activity against drug-resistant Proteus mirabilis clinical isolate assessed as inhibition zone diameter after 24 hrs by antibacterial susceptibility test; type: functional, organism-based
[7] = tested on: Staphylococcus epidermidis; assay: Antibacterial activity against drug-resistant Staphylococcus epidermidis clinical isolate at 5 mg/ml; type: functional, organism-based; how it was run: as §1

Structure (SMILES) | Activity (Pseudomonas aeruginosa) | Activity (Enterobacter cloacae) | Activity (Escherichia coli) | Activity (Enterococcus faecalis) | viability at 700 µM [1] [%] | Activity [2] | Activity (Serratia marcescens) | Activity [3] | Activity [4] | inhibition zone (IZ) [5] [mm] | Activity (Klebsiella pneumoniae) | MIC [6] [µg/mL] | Activity (Proteus mirabilis) | Activity [7]
O=C(O)c1cnc2c(cnn2-c2ccccc2)c1Nc1cccc(F)c1 | inactive | inactive | inactive | inactive | 100 | Active | inactive | inactive | Active | 20 | inactive | 16 (≈ 45.9 µM) | inactive | 
O=C(O)c1cnc2c(cnn2-c2ccccc2)c1Nc1ccc(F)cc1 | inactive | inactive | inactive | inactive | 100 |  | inactive | inactive |  | 0 | inactive |  | inactive | inactive
O=C(O)c1cnc2c(cnn2-c2ccccc2)c1Nc1ccccc1F |  |  |  |  |  |  |  |  |  |  |  |  |  | inactive
O=C(O)c1cnc2c(cnn2-c2ccccc2)c1Nc1cccc(Br)c1 | inactive | inactive | inactive | inactive | 100 |  | inactive | inactive |  | 17 | inactive | 16 (≈ 39.1 µM) | inactive | 
Cc1cccc(Nc2c(C(=O)O)cnc3c2cnn3-c2ccccc2)c1 | inactive | inactive | inactive | inactive | 100 |  | inactive | inactive |  | 16 | inactive | 64 (≈ 186 µM) | inactive | 
